# KDM4C inh: inhibitors of GASC-1 (KDM4C) histone demethylase, primary screen, biochemical, single concentration HTS | Lysine-specific demethylase 4C (Homo sapiens), Q9H3R0 | GST-KDM4C 2-372, H3K9me3 peptide, LANCE TR-FRET | inhibition, % at 12.5 µM | hit rate 0.15% among 96,000 | AID 720574, 2013;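 active means mean replicate inhibition above about 25%, with at least 55% of replicates also reaching it, limit read from the data, passing the limit was not always enough; inconclusive means only one of those two conditions met; inactive means neither condition met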
#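 System: N-terminal GST-fused human GASC-1 (KDM4C) fragment, residues 2-372; amount: enzyme final amount 10 nM; incubation: reaction 30 min RT, detection step 1 h RT; medium: HEPES buffer, pH 7.5, plus ascorbate; technique: LANCE TR-FRET, Eu antibody, ULight-streptavidin, EDTA, ex 340 nm, em 618/671 nm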
# IDH1 mut inh: inhibitors of IDH1 R132H reductase, primary screen, biochemical, plate reader, single point; Isocitrate dehydrogenase [NADP] cytoplasmic (Homo sapiens), O75874; diaphorase/resazurin fluorescence, 60 min; inhibition, % at 10 µM; hit rate 0.18% among 70,000; AID 624101, 2012; in the data active means inhibition above about 34%; inconclusive means no clear call, values can overlap the other calls; inactive means below about 11%;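 further: 0% = DMSO and 100% = no enzyme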
# Target sequence (O75874 whole entry R132H): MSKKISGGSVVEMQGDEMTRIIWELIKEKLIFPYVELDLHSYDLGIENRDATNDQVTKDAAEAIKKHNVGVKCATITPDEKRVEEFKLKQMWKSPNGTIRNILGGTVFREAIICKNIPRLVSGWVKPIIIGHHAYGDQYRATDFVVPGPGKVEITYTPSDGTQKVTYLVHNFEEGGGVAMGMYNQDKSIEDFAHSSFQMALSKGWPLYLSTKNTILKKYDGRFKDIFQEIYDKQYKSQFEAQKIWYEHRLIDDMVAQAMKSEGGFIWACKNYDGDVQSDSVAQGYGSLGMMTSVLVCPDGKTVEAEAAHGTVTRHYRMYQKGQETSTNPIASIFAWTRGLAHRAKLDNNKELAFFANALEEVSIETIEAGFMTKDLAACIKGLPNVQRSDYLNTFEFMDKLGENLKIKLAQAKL
# T cruzi growth-1: T. cruzi intracellular proliferation inhibitors, primary screen, cell-based, beta-gal Tulahuen parasites, NIH3T3 host, luminescence; T. cruzi beta-gal in NIH3T3, GalScreen luminescence, 90 h; inhibition, % at 8.34 µM; hit rate 5.9% among 77,000; AID 624255, 2012;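 active means mean inhibition above about 93%, with at least 55% of replicates each passing it, limit read from the data, passing the limit was not always enough; inconclusive means only one of those two conditions holds; inactive means neither condition holds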
# T cruzi growth-2: T. cruzi intracellular proliferation inhibitors, confirmation, cell-based, NIH3T3 host, beta-gal parasite, luminescence, cherry-pick | shares compounds with T cruzi growth-1 | T. cruzi beta-gal in NIH3T3, GalScreen luminescence, 90 h | inhibition, % at 8.35 µM | hit rate 72% among 5,600 | AID 651739, 2012;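 active means mean replicate inhibition above about 95% and at least 55% of replicates individually reaching it, limit read from the data; inconclusive means only one of the two criteria is met; inactive means neither criterion is met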
# T cruzi growth-3: inhibitors of intracellular T. cruzi replication, confirmation, NIH3T3 host cells, beta-gal parasites, cherry-pick, set 2; hit rate 21% among 5,600; inhibition, % at 2.09 µM; AID 651740, 2012; shares compounds with T cruzi growth-1; T. cruzi beta-gal in NIH3T3, GalScreen luminescence, 90 h;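 active means mean inhibition above about 95%, with at least 55% of replicates also reaching it, limit read from the data; inconclusive means meets just one of the two conditions; inactive means meets neither condition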;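 further: plate controls were neutral control median for no effect and positive control median for full effect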
# NIH3T3 tox: cytotoxicity in mouse NIH/3T3 fibroblasts, confirmation, cytotoxicity control for T. cruzi proliferation inhibitor project, cell-based, cherry-pick, single point. shares compounds with T cruzi growth-1. NIH/3T3 viability, CellTiter-Glo ATP luminescence, 90 h. cytotoxicity (signal decrease), % at 8.35 µM. hit rate 14% among 5,600. AID 651742, 2012;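 active means mean signal decrease across replicates above about 35% based on untreated-well scatter, with enough replicates individually passing, limit read from the data; inconclusive means no rule stated though some were filed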;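 further: 0% = median of neutral control wells and 100% = median of positive control wells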
# NIH3T3 tox 2: NIH/3T3 fibroblast cytotoxicity, confirmation, cytotoxicity control, cell-based, cherry-pick, single point, set 2; inhibition, % at 24.9 µM; NIH/3T3 viability, CellTiter-Glo ATP luminescence, 90 h; shares compounds with T cruzi growth-1; AID 651744, 2012; hit rate 56% among 5,600;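 active means mean loss of cell viability signal at or above a set limit, and enough replicates individually reaching it; inconclusive means meets only the mean limit or only the replicate share; inactive means meets neither condition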;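 further: 0% = median of neutral control wells and 100% = median of positive control wells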
# The depositor's hits bear a star; ? = inconclusive; nt = no result given. This excerpt belongs to a sample that is enriched for hits.
SMILES,KDM4C inh,IDH1 mut inh,T cruzi growth-1,T cruzi growth-2,T cruzi growth-3,NIH3T3 tox,NIH3T3 tox 2
CC(C)C#Cc1ccc2c(c1)O[C@@H](CN(C)Cc1ccncc1)[C@H](C)CN([C@H](C)CO)S2(=O)=O,0,1,119*,106*,102*,63*,104*
Cc1ccccc1OCC(=O)Nc1ccccc1C(=O)N1C(C)CCCC1C (centres undefined),nt,-1,nt,nt,nt,nt,nt
COc1ccc(NC(=O)N2CCCCN3[C@H](CO)[C@H](c4ccc(C#Cc5ccccc5)cc4)[C@@H]3C2)cc1,nt,nt,62,nt,nt,nt,nt
CN(C)C(CC(=O)Nc1cccc(Cl)c1Cl)C(=O)O (centres undefined),nt,1,nt,nt,nt,nt,nt
O=C(Nc1ccc(-c2ccccc2)cc1)[C@@H]1[C@@H](CO)[C@@H]2Cn3c(cccc3=O)[C@@H]2N1CC1CCCCC1,-2,nt,?,?,105*,-9,104*
Cc1ccc(S(=O)(=O)N(C)C[C@@H]2OCCCC[C@H](C)Oc3ccc(NS(=O)(=O)c4cccs4)cc3C(=O)N([C@@H](C)CO)C[C@H]2C)cc1,1,-12,106*,?,8,3,24
O=C(Nc1cc(F)ccc1F)N1CCCCN2[C@H](C1)[C@@H](c1ccc(-c3cncnc3)cc1)[C@@H]2CO,1,nt,105*,4,-14,-16,-2
C[C@H]1CN([C@@H](C)CO)C(=O)c2cc(NC(=O)Cc3cn(C)c4ccccc34)ccc2O[C@@H]1CN(C)Cc1ccc(C(F)(F)F)cc1,1,0,93,nt,nt,nt,nt
COc1cc(C(=O)NC2(C(F)(F)F)C(=O)N(Cc3ccco3)C3=C2C(=O)CC(C)(C)C3)cc(OC)c1OC (centres undefined),nt,0,nt,nt,nt,nt,nt
C[C@H](CO)N1C[C@H](C)[C@H](CN(C)S(=O)(=O)c2cn(C)cn2)Oc2cc(C#Cc3ccc(F)cc3)ccc2S1(=O)=O,-3,-1,117,nt,nt,nt,nt
Cc1nnc(SCC(=O)Nc2ccc(C#N)cc2)s1,nt,0,nt,nt,nt,nt,nt
O=C(CSc1nnc(-c2ccccc2)n1-c1ccccc1)Nc1c(F)cc(F)cc1Br,nt,0,nt,nt,nt,nt,nt
Cc1ccccc1-c1ccc([C@@H]2[C@H]3CN(S(=O)(=O)c4cn(C)cn4)CCCCN3[C@H]2CO)cc1,-2,nt,126*,51,27,1,26*
CC(Oc1ccc(C(C)(C)C)cc1)C(=O)NCc1ccco1 (centres undefined),nt,3,nt,nt,nt,nt,nt
O=C(Nc1ccccc1)N1CCCCN2[C@H](CO)[C@@H](c3ccc(-c4ccncc4)cc3)[C@@H]2C1,-1,nt,71,nt,nt,nt,nt
